From ChEMBL document CHEMBL1129433, “On the bioisosteric potential of diazines: diazine analogues of the combined thromboxane A2 receptor antagonist and synthetase inhibitor Ridogrel” (J Med Chem, 1996)

Legend:
Homo sapiens [1] = species on record: Homo sapiens; experiment: Inhibition of collagen-induced platelet aggregation in human platelet rich plasma; type: functional
How it was run: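 PRP and PPP were prepared from human blood by centrifugation at 1000 rpm and 4000 rpm respectively, each for 10 min at 10 °C. PRP was adjusted to […]. Collagen was 0.53 µg/mL final. Optical density of stirred PRP was recorded for 4 min, at least in duplicate. PRP and PPP set 0% and 100% light transmission. EC50 was taken from the concentration–inhibition curve.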

Thromboxane-A synthase = target: T1, Thromboxane-A synthase (Homo sapiens, UniProt P24557); experiment: TXA2 synthetase inhibition measured by the inhibition of TXB2 formation by human gel-filtered platelets incubated with [14C]arachidonic acid
T1 sequence (P24557 whole entry): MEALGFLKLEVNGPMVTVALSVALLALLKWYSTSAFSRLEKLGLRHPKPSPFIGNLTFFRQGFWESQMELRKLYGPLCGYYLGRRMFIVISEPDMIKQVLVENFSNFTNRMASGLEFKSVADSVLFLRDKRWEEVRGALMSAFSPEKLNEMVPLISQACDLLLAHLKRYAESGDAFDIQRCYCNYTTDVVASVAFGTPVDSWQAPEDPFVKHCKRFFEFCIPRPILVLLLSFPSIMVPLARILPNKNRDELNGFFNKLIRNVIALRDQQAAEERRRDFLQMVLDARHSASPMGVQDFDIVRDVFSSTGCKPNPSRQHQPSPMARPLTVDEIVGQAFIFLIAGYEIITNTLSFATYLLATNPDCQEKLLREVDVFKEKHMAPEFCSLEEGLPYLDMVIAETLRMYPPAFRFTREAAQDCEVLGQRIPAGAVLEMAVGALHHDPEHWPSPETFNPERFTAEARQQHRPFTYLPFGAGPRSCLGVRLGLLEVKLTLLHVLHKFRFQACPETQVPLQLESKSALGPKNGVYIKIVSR

Thromboxane A2 receptor [2] = target: T2, Thromboxane A2 receptor (Homo sapiens, UniProt P21731); experiment: TXA2 receptor antagonism, measured by the displacement of [3H]SQ29,548 from the PGH-2/TXA-2 receptor on human platelets; type: functional
T2 sequence (P21731 whole entry): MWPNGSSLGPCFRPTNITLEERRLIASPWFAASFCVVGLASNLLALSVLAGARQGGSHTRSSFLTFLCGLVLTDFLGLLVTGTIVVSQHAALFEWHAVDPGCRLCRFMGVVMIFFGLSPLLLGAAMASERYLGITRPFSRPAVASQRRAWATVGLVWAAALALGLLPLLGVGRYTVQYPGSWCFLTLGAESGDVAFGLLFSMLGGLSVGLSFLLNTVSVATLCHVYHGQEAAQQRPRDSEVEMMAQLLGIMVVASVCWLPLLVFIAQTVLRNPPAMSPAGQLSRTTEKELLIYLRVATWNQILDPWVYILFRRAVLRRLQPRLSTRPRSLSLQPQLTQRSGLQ
How it was run: (§1)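 Human gel-filtered platelets were used. Nonspecific binding was defined with U 46,619 at 30 µM final in place of the test compound. IC50 is the concentration giving 50% displacement of [³H]SQ 29,548.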

Homo sapiens [3] = species on record: Homo sapiens; experiment: In vitro inhibition of collagen-induced platelet aggregation in human platelet-rich plasma (PRP) at 273 uM; type: functional
Homo sapiens [4] = species on record: Homo sapiens; experiment: In vitro inhibition of collagen-induced platelet aggregation in human platelet-rich plasma (PRP) at 291 uM; type: functional
Homo sapiens [5] = species on record: Homo sapiens; experiment: In vitro inhibition of collagen-induced platelet aggregation in human platelet-rich plasma (PRP) at 278uM; type: functional
Thromboxane A2 receptor [6] = target: T2, Thromboxane A2 receptor; experiment: TXA2 receptor antagonism, measured by the displacement of [3H]SQ-29548 from the PGH-2/TXA-2 receptor on human platelets; type: functional; how it was run: as §1

Row | Compound | EC50 (Homo sapiens [1]) [µM] | IC50 (Thromboxane-A synthase) [µM] | IC50 (Thromboxane A2 receptor [2]) [µM] | other results
1 | O=C(O)CCCCCO/N=C(\c1ccccc1)c1ccncn1 | 112 | > 10 | 5 | 
2 | O=C(O)CCCCO/N=C(/c1cncnc1)c1cccc(C(F)(F)F)c1 | 32 | 0.039 | 1.5 | 
3 | O=C(O)CCCCO/N=C(\c1cccc(C(F)(F)F)c1)c1cnccn1 | 190 | 0.006 | 11 | 
4 | O=C(O)CCCCO/N=C(\c1ccccc1)c1ncccn1 |  | > 100 |  | inhibition at 273 µM (Homo sapiens [3]): 0%
5 | O=C(O)CCCCCO/N=C(/c1ccccc1)c1ccncn1 | 236 | > 10 | 25 | 
6 | O=C(O)CCCCCO/N=C(\c1cccc(C(F)(F)F)c1)c1cnccn1 | 251 |  |  | 
7 | O=C(O)CCCCCO/N=C(/c1cccc(C(F)(F)F)c1)c1ccncn1 | 184 |  |  | 
8 | O=C(O)CCCCCO/N=C(\c1cccc(C(F)(F)F)c1)c1ccncn1 | 25 | > 10 | 1.1 | 
9 | O=C(O)CCCCCO/N=C(\c1cccc(C(F)(F)F)c1)c1cccnn1 | 241 |  |  | 
10 | O=C(O)CCCCCO/N=C(/c1ccccc1)c1cncnc1 | 127 | > 10 | 8.8 | 
11 | O=C(O)CCCCO/N=C(\c1cccc(C(F)(F)F)c1)c1cccnn1 | 78 | > 100 | 10 | 
12 | O=C(O)CCCO/N=C(/c1ccccc1)c1ccncn1 |  |  |  | inhibition at 273 µM (Homo sapiens [3]): 38%
13 | O=C(O)CCCCCO/N=C(\c1cccc(C(F)(F)F)c1)c1ncccn1 | 291 |  |  | 
14 | O=C(O)CCCO/N=C(/c1ccccc1)c1cncnc1 |  |  |  | inhibition at 273 µM (Homo sapiens [3]): 17%
15 | O=C(O)CCCCO/N=C(\c1ccccc1)c1cnccn1 | 91 | 0.079 | 47 | 
16 | O=C(O)CCCCO/N=C(/c1cccc(C(F)(F)F)c1)c1ncccn1 | 214 | > 10 | 52 | 
17 | O=C(O)CCCCO/N=C(\c1ccccc1)c1ccnnc1 | 227 | 0.26 | 33 | 
18 | O=C(O)CCCO/N=C(/c1ccccc1)c1ccnnc1 |  |  |  | inhibition at 273 µM (Homo sapiens [3]): 21%
19 | O=C(O)CCCCO/N=C(\c1cccc(C(F)(F)F)c1)c1ncccn1 | 272 | > 10 | 99 | 

Row | Compound | EC50 (Homo sapiens [1]) [µM] | IC50 (Thromboxane-A synthase) [µM] | IC50 (Thromboxane A2 receptor [2]) [µM] | other results
20 | O=C(O)CCCCO/N=C(/c1ccccc1)c1cnccn1 | 94 | 0.62 | 24 | 
21 | O=C(O)CCCCO/N=C(/c1ccccc1)c1ccnnc1 | 163 | 8.8 | 13 | 
22 | O=C(O)CCCCCO/N=C(/c1cccc(C(F)(F)F)c1)c1cnccn1 |  |  |  | inhibition at 291 µM (Homo sapiens [4]): 47%
23 | O=C(O)CCCO/N=C(/c1ccccc1)c1cccnn1 |  |  |  | inhibition at 273 µM (Homo sapiens [3]): 2%
24 | O=C(O)CCCO/N=C(\c1ccccc1)c1cccnn1 |  |  |  | inhibition at 273 µM (Homo sapiens [3]): 4%
25 | O=C(O)CCCO/N=C(\c1ccccc1)c1ccncn1 |  |  |  | inhibition at 273 µM (Homo sapiens [3]): 34%
26 | O=C(O)CCCO/N=C(/c1ccccc1)c1ncccn1 |  |  |  | inhibition at 273 µM (Homo sapiens [3]): 0%
27 | O=C(O)CCCCO/N=C(/c1ccccc1)c1ncccn1 |  | > 10 |  | inhibition at 273 µM (Homo sapiens [3]): 0%
28 | O=C(O)CCCCO/N=C(/c1ccccc1)c1cccnn1 | 217 | > 100 | 71 | 
29 | O=C(O)CCCCCO/N=C(/c1ccccc1)c1ncccn1 |  |  |  | inhibition at 273 µM (Homo sapiens [3]): 0%
30 | O=C(O)CCCCCO/N=C(\c1ccccc1)c1ccnnc1 | 59 | 3.8 | 7.1 | 
31 | O=C(O)CCCCO/N=C(/c1cccc(C(F)(F)F)c1)c1cnccn1 | 65 | 2.9 | 1.5 | 
32 | O=C(O)CCCCCO/N=C(\c1ccccc1)c1cccnn1 | 203 |  |  | 
33 | O=C(O)CCCCCO/N=C(/c1ccccc1)c1cnccn1 | 216 |  |  | 
34 | O=C(O)CCCCCO/N=C(\c1ccccc1)c1cnccn1 | 131 |  |  | 
35 | O=C(O)CCCCCO/N=C(\c1cncnc1)c1cccc(C(F)(F)F)c1 | 291 |  |  | 
36 | O=C(O)CCCCO/N=C(\c1ccccc1)c1cncnc1 |  | 0.075 | 20 | inhibition at 278 µM (Homo sapiens [5]): 40%
37 | O=C(O)CCCCO/N=C(\c1ccccc1)c1ccncn1 | 274 | > 100 | 30 | 
38 | O=C(O)CCCCO/N=C(/c1ccnnc1)c1cccc(C(F)(F)F)c1 | 52 | 0.016 | 6 | 

Row | Compound | EC50 (Homo sapiens [1]) [µM] | IC50 (Thromboxane-A synthase) [µM] | IC50 (Thromboxane A2 receptor [2]) [µM] | other results
39 | O=C(O)CCCO/N=C(\c1ccccc1)c1ncccn1 |  |  |  | inhibition at 273 µM (Homo sapiens [3]): 0%
40 | O=C(O)CCCCO/N=C(\c1cccc(C(F)(F)F)c1)c1ccncn1 | 19 | > 10 | 1.4 | 
41 | O=C(O)CCCO/N=C(\c1ccccc1)c1ccnnc1 | 245 |  |  | 
42 | O=C(O)CCCCCO/N=C(/c1ccccc1)c1ccnnc1 | 81 | > 10 | 7.7 | 
43 | O=C(O)CCCCO/N=C(/c1ccccc1)c1ccncn1 | 255 | > 100 | 25 | 
44 | O=C(O)CCCCCO/N=C(/c1ccccc1)c1cccnn1 | 204 |  |  | 
45 | O=C(O)CCCCCO/N=C(/c1ccnnc1)c1cccc(C(F)(F)F)c1 | 186 | 0.693 | 29 | 
46 | O=C(O)CCCO/N=C(\c1ccccc1)c1cncnc1 |  |  |  | inhibition at 273 µM (Homo sapiens [3]): 46%
47 | O=C(O)CCCO/N=C(/c1ccccc1)c1cnccn1 |  |  |  | inhibition at 273 µM (Homo sapiens [3]): 19%
48 | O=C(O)CCCCO/N=C(/c1ccccc1)c1cncnc1 | 191 | 0.573 | 7.2 | 
49 | O=C(O)CCCCO/N=C(\c1ccnnc1)c1cccc(C(F)(F)F)c1 | 30 | 6.63 | 1.8 | 
50 | O=C(O)CCCCCO/N=C(\c1ccccc1)c1ncccn1 |  |  |  | inhibition at 273 µM (Homo sapiens [3]): 0%
51 | O=C(O)CCCO/N=C(\c1ccccc1)c1cnccn1 |  |  |  | inhibition at 273 µM (Homo sapiens [3]): 47%
52 | O=C(O)CCCCCO/N=C(/c1cncnc1)c1cccc(C(F)(F)F)c1 | 200 |  |  | 
53 | O=C(O)CCCCO/N=C(\c1ccccc1)c1cccnn1 |  | > 100 |  | IC50 (Thromboxane A2 receptor [6]): 104 µM; inhibition at 278 µM (Homo sapiens [5]): 47%
54 | O=C(O)CCCCO/N=C(/c1cccc(C(F)(F)F)c1)c1ccncn1 | 71 | > 100 | 2.5 | 
55 | O=C(O)CCCCO/N=C(\c1cncnc1)c1cccc(C(F)(F)F)c1 | 12 | 6.1 | 0.36 | 
56 | O=C(O)CCCCCO/N=C(\c1ccnnc1)c1cccc(C(F)(F)F)c1 |  | > 10 | 21 | inhibition at 291 µM (Homo sapiens [4]): 26%
57 | O=C(O)CCCCO/N=C(/c1cccnc1)c1cccc(C(F)(F)F)c1 [RIDOGREL] | 41 | 0.007 |  | 
